From ChEMBL document CHEMBL1142002, “Design, synthesis and biological evaluation of novel bicyclic beta-lactams as potential antimalarials” (Bioorg Med Chem Lett, 2005)

Columns and labels:
Plasmodium falciparum [1] = experiment: (§1) In vitro antimalarial activity for chloroquine-sensitive Plasmodium falciparum in schizont maturation assay; type: functional, organism-based
In short: (§2)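 P. falciparum (lab chloroquine-sensitive strains; resistant field isolate from Jagadalpur patients) in O+ human RBCs, RPMI 1640 + 10% human serum, 37 °C, 5% CO2; sorbitol-synchronized rings at 2% in erythrocytes. Double dilutions, duplicate wells, 24 h. Giemsa smears: mature schizonts counted among 200 asexual parasites; inhibition = (1 − Nt/Nc) × 100.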

Plasmodium falciparum [2] = experiment: (§3) In vitro antimalarial activity for chloroquine-resistant Plasmodium falciparum in schizont maturation assay; type: functional, organism-based; in short: as §2
Plasmodium falciparum [3] = experiment: as §3; type: functional; in short: as §2
Plasmodium falciparum [4] = experiment: as §1; type: functional
In short: (§4)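 Chloroquine-sensitive P. falciparum, sorbitol-synchronized ring stages, cultured in O+ human RBCs in RPMI 1640 with 10% human serum at 37 °C under 5% CO2. Duplicate wells held erythrocytes at 2% ring-stage parasitaemia across double dilutions of compound. After 24 h, Giemsa smears were scored for mature schizonts among 200 asexual parasites. Inhibition was calculated as (1 − Nt/Nc)×100 against medium-only controls.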

Plasmodium falciparum [5] = experiment: In vitro antimalarial activity as schizont maturation against drug-sensitive Plasmodium falciparum; type: functional; in short: as §4
Plasmodium falciparum [6] = experiment: In vitro antimalarial activity as schizont maturation against drug-resistant Plasmodium falciparum; type: functional; in short: as §2

| SMILES | IC50 (Plasmodium falciparum [1]) [µM] | IC50 (Plasmodium falciparum [2]) [µM] | IC90 (Plasmodium falciparum [3]) [µM] | IC99 (Plasmodium falciparum [3]) [µM] | IC90 (Plasmodium falciparum [4]) [µM] | IC99 (Plasmodium falciparum [4]) [µM] | IC90 (Plasmodium falciparum [5]) [µM] | IC90 (Plasmodium falciparum [6]) [µM] |
| --- | --- | --- | --- | --- | --- | --- | --- | --- |
| O=C1NC2CCCC12 (stereo unspecified) | 13.5 | 12.4 | 34.5 | 48.7 | 31.9 | 42.2 |  |  |
| O=C1C2CC=CC=CC2N1Cc1ccccc1 (stereo unspecified) | 1.8 | 1.8 | 2.9 | 3.3 | 2.8 | 3.2 |  |  |
| O=C1NC2CCCCCCC12 (stereo unspecified) | 8.1 | 8.4 | 33.9 | 54.8 | 33.7 | 51.2 |  |  |
| O=C1NC2CC/C=C\CCC12 (stereo unspecified) | 6.8 | 7.3 | 26.1 | 48.7 | 25.4 | 43.4 |  |  |
| O=C1C2CCCCCCC2N1Cc1ccccc1 (stereo unspecified) | 8.1 | 7.9 | 19.4 | 27.4 | 18.8 | 25.2 |  |  |
| O=C1C2CCCC2N1Cc1ccccc1 (stereo unspecified) | 6.5 | 7.4 | 12.4 | 14.5 | 11.2 | 12.3 |  |  |
| O=C1C2CC=CCC2N1Cc1ccccc1 (stereo unspecified) | 1.5 | 1.6 | 6.1 | 6.4 | 5.6 | 6.1 |  |  |
| O=C1NC2CC=CCC12 (stereo unspecified) | 9.1 | 8.7 | 21.2 | 25.3 | 19.3 | 23.2 |  |  |
| O=C1NC2C=CC=CCC12 (stereo unspecified) |  | 4.6 | 15.4 | 24.8 | 14.5 | 20.1 |  |  |
| O=C1C2CC/C=C\CCC2N1Cc1ccccc1 (stereo unspecified) | 5.4 | 5.8 | 11.4 | 14.5 | 10.7 | 13.3 |  |  |
| CCN(CC)CCCC(C)Nc1ccnc2cc(Cl)ccc12 (stereo unspecified) [CHLOROQUINE] |  |  |  |  |  |  | 0.05 | 0.5 |
